Experimental data taken from article PMC4652583 (Organic letters, 2012).
Ends that are not written are not given here.

Key:
myeloma and lymphoma = conditions: in clinical trials for myeloma and lymphoma; ref [9]; cited from earlier work
Nedd8 E1 = conditions: ref [8]; cited from earlier work
Ube1 [1] = molecular target: T1, Ube1 (Homo sapiens, UniProt P22314); assay: Competitive inhibition of UB transfer to Ube1; format: biochemical
T1 sequence (P22314 1-1058): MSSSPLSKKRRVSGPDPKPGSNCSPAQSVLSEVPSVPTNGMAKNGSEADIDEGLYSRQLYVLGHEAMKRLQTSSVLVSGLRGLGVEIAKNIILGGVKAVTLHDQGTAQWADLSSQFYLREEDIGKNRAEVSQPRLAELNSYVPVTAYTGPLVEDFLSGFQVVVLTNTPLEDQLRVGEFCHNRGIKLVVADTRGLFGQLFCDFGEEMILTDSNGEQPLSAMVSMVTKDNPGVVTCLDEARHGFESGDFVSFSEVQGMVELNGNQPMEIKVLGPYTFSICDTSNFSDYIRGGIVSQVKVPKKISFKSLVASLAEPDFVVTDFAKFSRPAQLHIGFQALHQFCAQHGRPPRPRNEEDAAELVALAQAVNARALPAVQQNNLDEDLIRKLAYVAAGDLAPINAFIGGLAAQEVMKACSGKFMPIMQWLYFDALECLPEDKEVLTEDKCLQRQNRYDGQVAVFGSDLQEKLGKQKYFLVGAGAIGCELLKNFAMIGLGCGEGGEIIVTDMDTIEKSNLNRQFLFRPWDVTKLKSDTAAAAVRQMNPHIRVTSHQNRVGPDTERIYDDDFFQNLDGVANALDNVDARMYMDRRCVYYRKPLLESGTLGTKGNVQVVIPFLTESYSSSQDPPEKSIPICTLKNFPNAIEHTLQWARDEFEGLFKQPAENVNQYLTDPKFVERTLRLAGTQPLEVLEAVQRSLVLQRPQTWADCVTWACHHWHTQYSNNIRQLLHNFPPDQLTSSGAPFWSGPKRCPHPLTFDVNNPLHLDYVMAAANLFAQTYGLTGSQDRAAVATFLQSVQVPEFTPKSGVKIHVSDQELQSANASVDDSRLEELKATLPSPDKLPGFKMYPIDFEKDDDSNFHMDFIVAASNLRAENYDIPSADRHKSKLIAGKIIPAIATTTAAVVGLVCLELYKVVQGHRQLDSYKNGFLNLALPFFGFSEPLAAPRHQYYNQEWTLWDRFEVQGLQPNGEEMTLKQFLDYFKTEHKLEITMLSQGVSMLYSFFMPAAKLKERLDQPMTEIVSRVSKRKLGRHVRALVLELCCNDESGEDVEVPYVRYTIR
How it was run: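 Increasing concentrations of test peptide were incubated with 1 µM UB and reacted with Ube1 (E1). UB~E1 thioester conjugate formed in each reaction was measured by Western blot.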

Ube1 [2] = molecular target: T1, Ube1; assay: ATP-PPi exchange kinetics catalyzed by Ube1; format: biochemical
[3] = substrate: CC(C)[C@H](N)C(=O)N[C@@H](Cc1c[nH]c2ccccc12)C(=O)N[C@@H](CCCNC(=N)N)C(=O)N[C@@H](Cc1ccccc1)C(=O)N[C@@H](Cc1c[nH]cn1)C(=O)NCC(=O)NCC(=O)O; assay: ATP-PPi exchange kinetics catalyzed by Ube1; format: biochemical, human; conditions: other: ATP-PPi exchange catalyzed by Ube1
[4] = substrate: CC(C)[C@H](N)C(=O)N[C@@H](CCC(N)=O)C(=O)N[C@@H](CCCNC(=N)N)C(=O)N[C@@H](Cc1ccc(O)cc1)C(=O)N[C@@H](Cc1c[nH]c2ccccc12)C(=O)NCC(=O)NCC(=O)O; assay: ATP-PPi exchange kinetics catalyzed by Ube1; format: biochemical, human; conditions: other: ATP-PPi exchange catalyzed by Ube1

NS(=O)(=O)OC[C@@H]1C[C@@H](n2ccc3c(N[C@H]4CCc5ccccc54)ncnc32)C[C@@H]1O [MLN4924]
anticancer activities (myeloma and lymphoma): promising anticancer activities
inhibition of Nedd8 E1 (Nedd8 E1): potent inhibitor of the Nedd8 E1

VLRLRGG [P1]
inhibition of UB loading on E1 (Ube1 [1]; at a concentration as high as 1 mM, 1 µM UB, Western blot): cannot significantly inhibit UB loading on E1
kcat/K1/2 (Ube1 [2]; ATP-PPi exchange catalyzed by Ube1): 1.28 M⁻¹ s⁻¹
saturation of Ube1 (Ube1 [2]; at a concentration as high as 500 µM in the ATP-PPi exchange reaction): could not saturate Ube1

VYRFYGG [P4]
IC50 (Ube1 [1]): 220 µM

VWRFHGG [P2]
IC50 (Ube1 [1]): 266 µM

VQRYWGG [P3]
IC50 (Ube1 [1]): 172 µM

B1: Ube1 (Homo sapiens) (protein)
chain: T1 sequence (P22314 1-1058)
kcat [3]: 0.0583 ± 0.01 s⁻¹
kcat/Km [3]: 167 M⁻¹ s⁻¹
kcat [4]: 0.162 ± 0.0233 s⁻¹
kcat/Km [4]: 383 M⁻¹ s⁻¹
